# Diaphorase inh: diaphorase inhibitors and chemical oxidizers, primary screen, counter-screen for diaphorase-coupled primary assays, biochemical, uHTS, resorufin fluorescence | 0.69% of 190,000 active | inhibition, % at 20 µM | diaphorase resazurin-to-resorufin fluorescence, NADH, 16 min; bacterial (C. kluyveri) enzyme, not human;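 active = primary screen inhibition at 20 µM above a set limit, cut at about 50% in these data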
#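 Benchmarks: positive control wells lacking NADH, neutral wells with DMSO only. System: bacterial diaphorase enzyme (C. kluyveri). Input: 0.14 U/mL diaphorase, enzyme working solution. Detection: resorufin fluorescence, excitation 544 nm, emission 590 nm. Times: 16-min room-temperature incubation before reading.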
# HKDC1 inh: HKDC1 hexokinase inhibitors, primary screen, biochemical, fluorescence, uHTS. Q2TB90. recombinant HKDC1, G6PDH/diaphorase resazurin coupled fluorescence. inhibition, % at 20 µM. 0.16% of 340,000 active;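 active = inhibition above about 35% when tested at 20 µM, limit read from the data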
# Target sequence (Q2TB90 whole entry, looked up): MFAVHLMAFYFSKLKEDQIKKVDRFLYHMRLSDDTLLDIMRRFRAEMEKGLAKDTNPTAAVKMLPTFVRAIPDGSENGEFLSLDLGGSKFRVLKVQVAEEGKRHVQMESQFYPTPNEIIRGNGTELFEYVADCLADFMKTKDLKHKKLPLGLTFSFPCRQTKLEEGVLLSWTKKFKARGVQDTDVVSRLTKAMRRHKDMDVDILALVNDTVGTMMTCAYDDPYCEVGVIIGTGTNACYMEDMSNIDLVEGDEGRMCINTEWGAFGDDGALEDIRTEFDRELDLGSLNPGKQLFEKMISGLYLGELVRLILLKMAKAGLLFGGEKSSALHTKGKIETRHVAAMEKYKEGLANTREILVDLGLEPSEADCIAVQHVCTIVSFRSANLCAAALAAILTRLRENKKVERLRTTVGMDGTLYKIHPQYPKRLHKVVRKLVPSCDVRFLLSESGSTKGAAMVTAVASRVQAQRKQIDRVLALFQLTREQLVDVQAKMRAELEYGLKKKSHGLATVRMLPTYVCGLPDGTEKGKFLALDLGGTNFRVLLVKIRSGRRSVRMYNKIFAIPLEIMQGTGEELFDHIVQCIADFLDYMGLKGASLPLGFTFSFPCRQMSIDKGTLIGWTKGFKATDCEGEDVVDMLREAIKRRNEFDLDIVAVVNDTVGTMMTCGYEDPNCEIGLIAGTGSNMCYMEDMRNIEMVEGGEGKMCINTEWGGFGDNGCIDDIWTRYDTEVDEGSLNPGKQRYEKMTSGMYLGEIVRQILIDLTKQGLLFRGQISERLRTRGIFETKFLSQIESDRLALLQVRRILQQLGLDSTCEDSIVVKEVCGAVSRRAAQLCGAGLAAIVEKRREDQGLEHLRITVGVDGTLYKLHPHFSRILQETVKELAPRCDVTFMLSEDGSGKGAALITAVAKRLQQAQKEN
#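 System: Recombinant HKDC1 hexokinase | Amount: HKDC1 at 5 µg/mL | Reagent: Glucose with 1 mM ATP | Doses: Single 20 µM dose | Incubation: Reaction time 90 min, room temperature, protected from light | Signal: Coupled resazurin fluorescence, excitation 525 nm, emission 613 nm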
# PfG6PD inh: PfG6PD enzyme inhibitors, primary screen, biochemical, fluorescence intensity, uHTS | 0.78% of 350,000 active | glucose-6-phosphate dehydrogenase-6-phosphogluconolactonase (Plasmodium falciparum 3D7) | PfGluPho enzyme, NADPH resazurin-diaphorase fluorescence | inhibition, % at 20 µM | AID 504690, 2011;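 active = inhibition reaching at least a set limit at 20 µM in the primary screen, cut at about 59% in these data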
# G6PDH CS: L. mesenteroides G6PDH inhibitors, counter-screen for G6PDH-coupled screening assays, biochemical, Leuconostoc mesenteroides enzyme; glucose-6-phosphate dehydrogenase [Leuconostoc mesenteroides]; Purified L. mesenteroides G6PDH, diaphorase/resazurin coupled fluorescence, 45 min; inhibition, % at 5 µM; 0.12% of 200,000 active; AID 1020, 2008; in the data active = inhibition above about 50%
# Diaph act CS: compounds boosting diaphorase resazurin reduction – biochemical, uHTS, resorufin fluorescence, counter-screen for diaphorase-coupled primary assays, primary screen; 0.005% of 190,000 active; AID 1229, 2008; Diaphorase/resazurin coupled assay, 16 min; hits give high values; 1 = vehicle wells, 0 = NADH-free wells; activation factor at 20 µM;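 active = diaphorase activity raised at least twofold by the compound at 20 µM; inactive = activation factor below 2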
#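 Material: bacterial diaphorase enzyme (C. kluyveri); amount: enzyme 0.07 U/mL final; reagent: NADH substrate 0.114 mM plus resazurin dye 0.1 mM, final; doses: single compound dose of 20 µM, 1% DMSO final; timing: 16 min enzyme reaction, ambient temperature; measured by: fluorescence of resorufin, 544 nm excitation, 590 nm emission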
# PfG6PD confirm: PfG6PD inhibitors, hit retest, confirmation, biochemical, fluorescence intensity, single concentration | recombinant PfGluPho, NADPH-diaphorase-resazurin fluorescence | shares compounds with PfG6PD inh | 34% of 2,400 active | inhibition, % at 20 µM;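 active = inhibition of at least 50% at 20 µM in any single replicate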
# Diaph ctr 10uM: diaphorase inhibitors and chemical oxidizers, confirmation, counter-screen for P. falciparum G6PD inhibitor project, biochemical, fluorescence intensity, 10 µM NADPH. inhibition, % at 20 µM. AID 504862, 2011. shares compounds with PfG6PD inh. diaphorase-coupled resazurin reduction, NADPH 10 uM. 39% of 820 active;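 active = average inhibition reaching 50% or more with the compound at 20 µM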;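 also: resorufin red fluorescence formed as diaphorase reduces resazurin using NADPH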
# Diaph ctr 30uM: diaphorase inhibitors and chemical oxidizers, confirmation, counter-screen for P. falciparum G6PD inhibitor project, biochemical, fluorescence intensity, 30 µM NADPH; shares compounds with PfG6PD inh; Diaphorase/resazurin coupled assay, resorufin fluorescence; inhibition, % at 20 µM; 29% of 820 active; AID 504863, 2011;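 active = inhibition averaging 50% or more, tested at 20 µM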
# Numbers stand for hits; i = inactive; nt = not tested or not shown; ! = repeats disagree. Compounds with a hit are over-represented: about 1.3% of the library has one in this group of screens.
SMILES,Diaphorase inh,HKDC1 inh,PfG6PD inh,G6PDH CS,Diaph act CS,PfG6PD confirm,others
Cc1cc(C(=O)COc2cccc(-n3cnnn3)c2)c(C)n1-c1ccccc1,i,i,74,i,i,i,
CCOC(=O)CSc1nc2nc(Cl)c(Cl)nc2[nH]1,nt,nt,81.0,nt,nt,i,
Cc1ccc(C)c(CSC2=NCCN2S(=O)(=O)c2ccccc2)c1,nt,i,62,nt,nt,i,
COc1ccc(Cl)cc1NC(=O)CN(C)C(C)C(=O)NCC1CCCCC1 (stereo not drawn),i,i,i,i,i,nt,
CCOc1cc(C2CC(=O)N3CN(C4CCCCC4)CSC3=C2C#N)ccc1O (stereo not drawn),58,i,76,i,i,i,
O=S(=O)(Nc1ccc2c3c(cccc13)CC2)c1ccccc1,nt,nt,i,nt,nt,nt,
Clc1ccc(N=c2ssnc2Cl)cc1,i,i,i,i,i,nt,
O=S(=O)(c1ccc(=S)[nH]c1)N1CCCC1,nt,i,60,nt,nt,i,
COc1ccc(/C(C)=N/NC(=S)NCCc2ccccc2)c(O)c1,nt,i,i,nt,nt,nt,
Cc1cc(C)c(S(=O)(=O)Nc2ccc3c4c(cccc24)CC3)c(C)c1,i,i,90.5,i,i,i,
COc1ccc(C(=O)Nc2nnc(S(=O)(=O)N3CCC(C)CC3)s2)cc1OC,nt,i,i,nt,nt,nt,
CCCSC1=C(C#N)C(c2cccs2)CC(=O)N1 (stereo not drawn),nt,i,i,nt,nt,nt,
CCCCC[n+]1ccn(C2=C([O-])c3ccccc3C(=O)/C2=N\S(=O)(=O)c2ccc(Br)cc2)c1,nt,i,i,nt,nt,nt,
Clc1ccc2nc(-c3ccc(Cl)nc3)[nH]c2c1,nt,i,110,nt,nt,55,Diaph ctr 10uM=71;Diaph ctr 30uM=57
O=C1CSc2ccc(S(=O)(=O)CCC(=O)NC3CCCCC3)cc2N1,nt,i,i,nt,nt,nt,
CC(=O)Nc1ccc(S(=O)(=O)N2C(C)CCCC2C)cc1 (stereo not drawn),nt,i,i,nt,nt,nt,
COc1ccc2ccccc2c1/C=N/NC(=O)CC1(C)OCCCO1,i,i,i,i,i,nt,
Cc1ccc(S(=O)(=O)Oc2cccc(/C=N/n3cnnc3)c2)cc1,i,i,77,i,i,i,
CCCOc1ccc(C(=O)Nc2ccc3c(c2)OCCO3)cc1,nt,i,i,nt,nt,nt,
Cc1cc2nc(-c3ccc(SCc4ccc(C(=O)O)cc4)nc3)[nH]c2cc1C,i,i,72.0,i,i,i,
Cc1cccn2c(=O)c3cc(C(=O)NC4CCCCC4)c(=N)n(Cc4ccccc4)c3nc12,nt,i,69.7,nt,nt,i,
Cc1ccc(-n2c(N)c(C(=O)Nc3ccccc3F)sc2=S)cc1C,i,i,70,i,i,i,
O=[N+]([O-])c1ccc(Oc2cccc3cccnc23)c(Cl)c1,nt,i,111,nt,nt,80,Diaph ctr 10uM=72;Diaph ctr 30uM=60
COc1cccc(NC(=O)c2ccc(-c3ccc([N+](=O)[O-])cc3)o2)c1,nt,i,63.6,i,nt,i,
Cc1ccc2ccccc2[n+]1CCCS(=O)(=O)[O-],i,i,i,i,i,nt,
SMILES,Diaphorase inh,HKDC1 inh,PfG6PD inh,G6PDH CS,Diaph act CS,PfG6PD confirm,others
CC/C(=N\Nc1ccc([N+](=O)[O-])cc1)c1ccccc1,i,i,74,i,i,i,
CCOc1ccccc1C(=O)NCC(=O)NNC(=O)c1cccc(S(=O)(=O)Nc2ccc(OC)cc2)c1,nt,i,i,nt,nt,nt,
COc1ccc(-n2c(C)cc(C(=O)CN3C(=O)c4ccccc4C3=O)c2C)cc1,i,i,i,i,i,nt,
O=C(Nc1ccccc1)c1ccc2nc(-c3ccco3)c(-c3ccco3)nc2c1,79.3,i,61.2,i,i,i,
Oc1c(Cl)cc(Cl)cc1/C=C/c1ccc2cccc(O)c2n1,i,i,81,i,i,i,
COC(=O)c1ccc2cc(OC)cc([N+](=O)[O-])c2n1,nt,i,i,nt,nt,nt,
COc1ccc(S(=O)(=O)N(C)C[C@@H]2OCCCC[C@H](C)Oc3ccc(NC(=O)Nc4ccc(C(F)(F)F)cc4)cc3C(=O)N([C@H](C)CO)C[C@H]2C)cc1,nt,nt,i,nt,nt,nt,
CCSc1nnc(NC(=O)c2ccc3c(c2)OCO3)s1,i,i,85,i,i,74,Diaph ctr 10uM=68;Diaph ctr 30uM=68
COc1ccccc1C(=O)Nc1ccc2c(c1)n(C)c(=O)n2C,nt,i,i,nt,nt,nt,
COc1ccc(NS(=O)(=O)c2cc(C)ccc2OC)cc1OC,i,i,i,i,i,nt,
Cc1cc(/C=C2\Cc3ccccc3C2=O)c(C)n1-c1ccccc1,i,i,59,i,i,i,
O=[N+]([O-])c1ccc(-c2c[nH]c(=S)[nH]2)cc1,nt,i,64.4,nt,nt,i,
N=c1c(C(=O)NC2CCCCC2)cc2c(=O)n3ccccc3nc2n1Cc1ccc(F)cc1,nt,i,i,nt,nt,nt,
Cn1cc(S(=O)(=O)Cc2ccc(F)cc2)c2ccccc21,nt,i,102.6,nt,nt,62.3,Diaph ctr 10uM=68.9;Diaph ctr 30uM=51.1
Cc1cccn2c(=O)c3cc(C(=O)NC4CCCC4)c(=N)n(Cc4ccc(F)cc4)c3nc12,nt,i,63.5,nt,nt,i,
O=C(N=Nc1c(O)[nH]c2ccccc12)c1ccccc1NS(=O)(=O)c1cccs1,i,i,62.4,i,i,i,
Brc1cccc(-c2nnc(SCc3nc4ccccc4[nH]3)o2)c1,i,i,60,i,i,i,
Cc1cc(C=C2C(=O)c3ccccc3C2=O)c(C)n1-c1cccc(C(=O)O)c1,i,i,61,i,i,i,
O=C(O)C1(c2ccccc2)CCN(S(=O)(=O)c2cccc(Cl)c2)CC1,nt,i,i,nt,nt,nt,
Cc1ccc2c(c1)/C(=N/OS(=O)(=O)c1ccccc1)CCS2,nt,i,i,nt,nt,nt,
COc1ccc(O)c(C(=O)C2c3ccccc3C(=O)N2c2ccc(C)cc2)c1 (stereo not drawn),nt,i,66,nt,nt,i,
CN(C)c1cc2c3ccccc3n(C)c2cc1N,nt,i,i,nt,nt,nt,
Cn1cc(S(=O)(=O)NC[C@H]2O[C@@H](n3cnc4c(N)ncnc43)[C@H](O)[C@@H]2O)cn1,nt,i,i,nt,nt,nt,
CC(C)(C)OC(=O)N[C@H]1C=C[C@@H](OC(=O)CC(=O)OCC(F)(F)F)C1,nt,i,i,nt,nt,nt,
COC(=O)CCCC1=CC2=CC(=O)C(C)(OC(=O)c3cccs3)C(=O)C2=CN1Cc1ccc2c(c1)OCO2 (stereo not drawn),nt,i,i,nt,nt,nt,
Cc1cc(Oc2cccc3c2S(=O)(=O)N(C2CCCC2)CC(COCc2ccccc2)O3)cc(C)c1C (stereo not drawn),nt,i,i,nt,nt,nt,
CCc1nc2ccc(C(=O)NCCc3ccco3)cc2nc1CC,nt,i,i,nt,nt,nt,
COc1ccc(S(=O)(=O)N2CCCC2CNC(=O)C(=O)NCc2ccccc2Cl)cc1 (stereo not drawn),nt,i,i,nt,nt,nt,
